MEKK3 PB1 HTS – MEKK3-MEK5 PB1 interaction, increase or decrease | bead-based flow cytometry, Alexa488-MEK5 binding to MEKK3; actives lie on both sides; 0 = blocked by unlabeled MEK5, 100 = vehicle | binding response (% of control), % at 10 µM | 1.4% of 290,000 active;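 active = binding response more than 3 SD above or below the average of its plate-row segment, actives on both sides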;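 also: Alexa488 bead fluorescence after subtracting the streptavidin-only scavenger bead signal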
UCH37 inh – human UCH37 deubiquitinating enzyme inhibition; Q9Y5K5; purified proteasome/UCH37, Ub-AMC cleavage fluorescence; inhibition, % (concentration not given with the values); 0.33% of 330,000 active;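 active = mean inhibition over replicate wells above about 20%, limit read from the data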;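 also: 0% = compound-free wells with enzyme and 100% = wells lacking proteasome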
Target sequence (Q9Y5K5 whole entry, looked up): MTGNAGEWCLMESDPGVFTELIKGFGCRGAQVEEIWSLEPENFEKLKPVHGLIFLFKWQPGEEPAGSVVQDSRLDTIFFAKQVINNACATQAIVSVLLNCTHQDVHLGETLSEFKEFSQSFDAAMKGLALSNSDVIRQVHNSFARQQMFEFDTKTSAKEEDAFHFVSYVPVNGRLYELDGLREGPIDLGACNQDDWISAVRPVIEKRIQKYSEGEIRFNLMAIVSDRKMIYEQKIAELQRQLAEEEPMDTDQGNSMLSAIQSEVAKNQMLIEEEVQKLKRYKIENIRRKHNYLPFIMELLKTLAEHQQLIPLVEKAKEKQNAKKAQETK
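Assay system: Proteasome-bound UCH37. Buffer or medium: pH 7.4 Tris-HCl (50 mM) with ovalbumin, ATP-MgCl2, DTT. Incubation: 30 min preincubation with enzyme, 25 min cleavage at room temperature. Measured by: fluorescence, ex 355 nm, em 460 nm. Read-out basis: percent inhibition. Control set: wells without proteasome as full block, compound-free enzyme plus substrate as uninhibited.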
Apaf1 inhib – human Apaf-1 inhibition; O14727; 0.71% of 330,000 active; AID 489030; reconstituted apoptosome caspase-3 activity, DEVD-Rh110 fluorescence; inhibition, % at 20 µM; active = inhibition of at least 40% at 20 µM;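 also: plate controls were DMSO wells for no effect and DEVD-CHO caspase inhibitor wells for full effect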
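System: Apoptosome proteins | Medium: Hepes pH 7.5 with detergent and BSA | Also added: Cytochrome c trigger plus (Z-DEVD)2-Rh110 caspase-3 substrate | Incubation: 30 min compound preincubation, 50 min activation, room temperature | Detection: Rhodamine 110 fluorescence at Ex 480/Em 540 nm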
MEKK2mut PB1 HTS – signal of MEK5 binding to mutant human MEKK2 PB1 domain. bead flow cytometry, Alexa488-MEK5 binding to MEKK2 mutant. percent response, % at 10 µM. 0.35% of 290,000 active. AID 1530; in the data active = percent response above about 24%, passing the limit was not always enough
MEKK2wt PB1 HTS – raises or lowers MEK5 binding to wildtype human MEKK2 PB1 domain | Q9Y2U5 | bead flow cytometry, Alexa488-MEK5 binding to MEKK2 WT; actives lie on both sides | binding response (% of control), % at 10 µM | 1.1% of 290,000 active | AID 1531; in the data active = binding response below about 67% or above about 130%
UBC13 polyUb – blocks human UBC13 polyubiquitin chain formation; TR-FRET; P61088; inhibition, % at 20 µM; 0.47% of 330,000 active; in the data active = inhibition above about 45%, passing the limit was not always enough
Target sequence (P61088 whole entry, looked up): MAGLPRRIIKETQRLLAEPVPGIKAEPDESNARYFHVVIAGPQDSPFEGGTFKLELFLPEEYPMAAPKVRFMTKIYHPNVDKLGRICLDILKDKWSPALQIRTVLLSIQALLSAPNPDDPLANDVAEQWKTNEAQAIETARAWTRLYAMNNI
MEKK2wt confirm – raises or lowers MEK5 binding to wildtype human MEKK2, retest; shares compounds with MEKK3 PB1 HTS; bead flow cytometry, Alexa488-MEK5 binding to MEKK2 WT; actives lie on both sides; binding response (% of control), % at 10 µM; 2.4% of 5,900 active; AID 1892; in the data active = binding response below about 16% or above about 210%; inactive = in between
MEKK2mut-MEK5 – signal of MEK5 binding to mutant human MEKK2, retest; shares compounds with MEKK3 PB1 HTS; bead flow cytometry, Alexa488-MEK5 binding to MEKK2 mutant; percent response, % at 10 µM; 2% of 5,900 active; in the data active = percent response mostly above about 71%, no sharp cut-off; inactive = mostly below about 38%;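 also: higher means compound restores mutant binding toward wildtype level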
MEKK3 confirm – MEKK3-MEK5 PB1 inhibition, single concentration confirmation. shares compounds with MEKK3 PB1 HTS. bead flow cytometry, Alexa488-MEK5 binding to MEKK3; hits give low values. binding response (% of control), % at 10 µM. 1.8% of 5,900 active. AID 1894;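 active = binding response below 72% of control, or above a set upper limit, though filed actives all read lower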;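 also: 100% = DMSO only wells and 0% = binding blocked by excess unlabeled MEK5; lower values mean stronger disruption of MEK5 binding to MEKK3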
Starred values were filed as active, the others as inactive; i = inactive; x = not tested or not shown; [ ] = another dose, or the depositor's remark. A selection: hits, their analogues and other compounds. The true share with any hit is near 3%.

SMILES	MEKK3 PB1 HTS	UCH37 inh	Apaf1 inhib	MEKK2mut PB1 HTS	MEKK2wt PB1 HTS	UBC13 polyUb	MEKK2wt confirm	MEKK2mut-MEK5	MEKK3 confirm
CCCCN1C(=O)NC(NC(C)=O)(C(F)(F)F)C1=O (centres undefined)	102.0	1.4	-11.3	11.0	104.0	-1.0	x	x	x
CC(OCc1ccccc1)C(NC(=O)OC(C)(C)C)C(=O)NCC1CCCO1 (centres undefined)	101.0	4.2	2.6	-1.0	100.0	4.2	x	x	x
CN(C)c1ccc([C@@H]2[C@@H]([N+](=O)[O-])[C@H]3C=Cc4ccccc4N3[C@H]2C(=O)c2ccc(Cl)cc2)cc1	80.0	6.1	29.4	6.0	1.0*[inhibitor]	-88.1	92.0	-3.0	94.0
Cc1ccsc1C=Nn1c(=S)[nH]nc(C)c1=O	x	7.6	x	x	x	x	x	x	x
CCCCCOc1ccc(Br)cc1CSC(=N)N	109.0	6.2	x	2.0	121.0	x	x	x	x
COc1ccccc1NC(=S)N1CCN(c2ccccn2)CC1	84.0	4.9	5.3	-5.0	88.0	-12.8	x	x	x
C/C(=N\Nc1ccccc1C)c1cccnc1	103.0	x	-2.6	4.0	103.0	-0.4	x	x	x
O=C(N=C1c2ccccc2CN1c1cccc(Cl)c1)c1cccnc1	56.0*[inhibitor]	3.3	-9.7	-2.0	88.0	1.3	51.0	-23.0	90.0
Cc1c(C)c2ccc(OC(C)C(=O)N3C[C@H]4C[C@@H](C3)c3cccc(=O)n3C4)c(C)c2oc1=O (some centres undefined)	102.0	-15.9	5.3	1.0	101.0	-11.9	x	x	x
COc1cc(OC)cc(C(=O)NCc2ccc3c(c2)cc(C)n3C)c1	47.0*[inhibitor]	4.3	15.4	-21.0	x	9.7	70.0	-12.0	85.0
Cc1nnc(SCC(N)=O)n1CCc1ccccc1	136.0*	3.4	9.4	2.0	110.0	-9.3	97.0	-2.0	100.0
Cc1cccc(/N=C/c2sc3ccccc3c2O)n1	97.0	x	4.8	-1.0	101.0	-45.7	x	x	x
Cn1cc(CN(CCCN2CCOCC2)C(=S)Nc2cccc(Cl)c2)c2ccccc21	94.0	x	4.2	-2.0	99.0	3.4	x	x	x
CCOc1ccccc1C(=O)NC1CC2CCCC(C1)N2Cc1ccc(C)cc1 (centres undefined)	101.0	-1.3	-3.1	16.0	117.0	4.0	x	x	x
COc1cc(-c2cc(C(=O)Nc3ccc(S(=O)(=O)Nc4ncccn4)cc3)c3ccccc3n2)cc(OC)c1OC	102.0	0.7	-2.5	5.0	99.0	27.9	x	x	x
O=C(NCC1CCCO1)C(c1cccs1)N(Cc1cccs1)C(=O)Cn1nnc(-c2cccs2)n1 (centres undefined)	66.0*[inhibitor]	0.7	1.2	5.0	-2.0*	-3.6	95.0	-2.0	99.0
CC(C)(c1ccccc1)c1ccc(OCCCN2CCNCC2)cc1	113.0	5.6	22.8	15.0	150.0*	27.8	125.0	10.0	105.0
Nc1ccc(-c2nc3ccc(N)cc3[nH]2)cc1	69.0	i	7.5	-17.0	73.0	-7.4	x	x	x
CC(=O)c1cccc(N(C(=O)Cn2nnc3ccccc32)C(C(=O)NCc2ccccc2)c2ccccn2)c1 (centres undefined)	130.0*	-1.0	16.2	2.0	105.0	-2.9	94.0	4.0	97.0
CCN(CC)Cc1c(O)ccc2c(=O)c(-c3ccccc3Cl)coc12	104.0	i	0.7	25.0*	102.0	12.9	102.0	-1.0	102.0

From PubChem
